These results are taken from PMC4015637 (Anticancer research, 2014).

Read-outs that look alike come from different tables or passages of the source. A value given as a limit tells only on which side of the number the result lay.

In one data set the test system is mice or rats. As to conditions: cited from earlier work.
The test system of a further data set is male C57/BL6 mice. The data set is described as follows: In vivo toxicity study. The following applies: for calcification in organs / histopathological analysis of the major organs (liver, heart, kidney) / toxicity in vivo (clinical pathology chemistry profile, complete blood count): 60 μg/kg i.p., three weeks.
Data set [1] is described as follows: In vitro metabolic stability in rat liver microsomes. In kind it is in vitro ADME. The following applies: 0.5 μM compound, 1 mg/ml microsomal protein, NADPH, 37°C, n=3, mean±S.D. In outline:
(§1)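 Pooled liver microsomes (1 mg/ml protein) with 0.5 μM test compound, added from acetonitrile stock, in 0.2 M phosphate pH 7.4 with NADPH-regenerating system (1.3 mM NADP+, 3.3 mM glucose-6-phosphate, 0.4 U/ml G6P dehydrogenase), shaken at 37°C. Samples at 5–120 min quenched in acetonitrile with deuterated internal standard, centrifuged, and analysed by LC-MS/MS for % remaining. Half-life reported; n=3, mean±S.D.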
In general terms: Liver microsomes are a subcellular fraction often used to study metabolism.

Data set [2] can be described thus: In vitro metabolic stability in human liver microsomes. In kind it is in vitro ADME. As to conditions: 0.5 μM compound, 1 mg/ml microsomal protein, NADPH, 37°C, n=3, mean±S.D. Put shortly: as §1
A short description of data set [3]: In vitro metabolic stability in monkey liver microsomes. The following applies: 0.5 μM compound, 1 mg/ml microsomal protein, NADPH, 37°C, n=3, mean±S.D. It counts as in vitro ADME. In outline:
as §1

Data set [4] in a line: In vitro metabolic stability in dog liver microsomes. The following applies: 0.5 μM compound, 1 mg/ml microsomal protein, NADPH, 37°C, n=3, mean±S.D. It counts as in vitro ADME. In outline:
as §1

The nature of data set [5]: In vitro metabolic stability in mouse liver microsomes. In kind it is in vitro ADME. As to conditions: 0.5 μM compound, 1 mg/ml microsomal protein, NADPH, 37°C, n=3, mean±S.D. In outline: as §1
The format of data set [6] is in vitro ADME, human, rat, mouse, monkey, dog.
A further data set has as its target T1, human CYP27A1 (Homo sapiens, UniProt Q02318).
T1 sequence (Q02318 34-531): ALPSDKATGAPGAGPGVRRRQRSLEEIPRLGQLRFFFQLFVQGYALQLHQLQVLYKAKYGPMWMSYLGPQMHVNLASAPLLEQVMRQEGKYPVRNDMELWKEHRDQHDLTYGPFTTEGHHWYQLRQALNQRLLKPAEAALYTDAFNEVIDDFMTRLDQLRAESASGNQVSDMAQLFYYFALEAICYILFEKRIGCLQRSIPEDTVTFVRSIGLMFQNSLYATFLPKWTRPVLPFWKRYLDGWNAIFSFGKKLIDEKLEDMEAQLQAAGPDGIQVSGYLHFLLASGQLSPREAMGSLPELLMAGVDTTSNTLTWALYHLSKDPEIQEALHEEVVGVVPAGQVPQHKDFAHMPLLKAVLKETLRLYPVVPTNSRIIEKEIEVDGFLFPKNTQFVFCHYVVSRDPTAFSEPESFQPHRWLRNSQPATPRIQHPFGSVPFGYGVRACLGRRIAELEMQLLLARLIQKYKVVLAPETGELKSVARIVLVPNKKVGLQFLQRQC
The data set is described as follows: Metabolism by purified recombinant CYP27A1 in reconstituted system. It counts as in vitro ADME. The following applies: 50 μM substrate in 0.45% cyclodextrin, 1 μM human CYP27A1, 1 h incubation. In outline: (§2)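 Reconstituted system: adrenodoxin (15 μM), adrenodoxin reductase (4 μM), purified recombinant human CYP11A1 or CYP27A1 (1 μM). Substrate at 50 μM final, solubilised in 0.45% 2-hydroxypropyl-β-cyclodextrin. Incubation 1 h, extended for some analogs to 2 h (CYP11A1) or 3 h (CYP27A1). Products extracted with dichloromethane and resolved by reverse-phase HPLC. Read-outs are % substrate conversion and number of products.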

The target in a further data set is T2, rat CYP24A1 (Rattus norvegicus, UniProt Q09128).
T2 sequence (Q09128 36-514): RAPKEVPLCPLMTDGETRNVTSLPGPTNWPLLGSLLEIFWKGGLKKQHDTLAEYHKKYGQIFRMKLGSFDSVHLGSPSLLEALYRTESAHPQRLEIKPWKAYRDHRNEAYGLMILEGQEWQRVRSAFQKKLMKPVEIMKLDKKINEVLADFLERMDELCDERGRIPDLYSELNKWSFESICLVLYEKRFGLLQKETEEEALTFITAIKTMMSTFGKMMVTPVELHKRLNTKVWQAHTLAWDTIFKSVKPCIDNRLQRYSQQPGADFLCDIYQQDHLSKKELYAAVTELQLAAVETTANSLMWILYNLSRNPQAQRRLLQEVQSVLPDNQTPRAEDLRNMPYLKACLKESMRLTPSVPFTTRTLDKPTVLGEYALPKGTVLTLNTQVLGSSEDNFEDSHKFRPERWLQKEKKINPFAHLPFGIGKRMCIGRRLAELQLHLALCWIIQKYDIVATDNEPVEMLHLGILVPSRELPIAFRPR
The data set is described as follows: Metabolism by purified recombinant CYP24A1 in reconstituted system. The following applies: phospholipid vesicles, 0.025 mol secosteroid/mol phospholipid, 1 μM rat CYP24A1, 1 h. In kind it is in vitro ADME. Put shortly:
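Reconstituted system: purified recombinant rat CYP24A1 (1 μM), adrenodoxin (15 μM) and adrenodoxin reductase (4 μM). Test compound incorporated into phospholipid vesicles at 0.025 mol secosteroid/mol phospholipid. Incubated 1 h. Products extracted with dichloromethane and resolved by reverse-phase HPLC. Result expressed as percentage conversion of substrate to products and number of products.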

For a further data set, the target named is T3, human CYP11A1 (Homo sapiens, UniProt P05108).
T3 sequence (P05108 40-521): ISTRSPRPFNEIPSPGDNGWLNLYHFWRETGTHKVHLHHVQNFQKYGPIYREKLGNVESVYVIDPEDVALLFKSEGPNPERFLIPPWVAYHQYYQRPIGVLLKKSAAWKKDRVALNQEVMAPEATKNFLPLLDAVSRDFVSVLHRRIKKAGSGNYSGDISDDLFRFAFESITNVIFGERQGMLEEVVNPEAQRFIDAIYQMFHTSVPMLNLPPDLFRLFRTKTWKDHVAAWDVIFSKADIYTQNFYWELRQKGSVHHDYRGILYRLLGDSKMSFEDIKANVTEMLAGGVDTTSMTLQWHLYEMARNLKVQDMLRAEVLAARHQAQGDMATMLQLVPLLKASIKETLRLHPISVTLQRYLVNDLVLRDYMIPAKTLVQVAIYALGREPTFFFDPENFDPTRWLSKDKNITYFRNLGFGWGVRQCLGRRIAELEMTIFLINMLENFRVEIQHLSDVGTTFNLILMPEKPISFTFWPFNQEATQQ
The data set is described as follows: Metabolism by purified recombinant CYP11A1 in reconstituted system. It counts as in vitro ADME. As to conditions: 50 μM substrate in 0.45% cyclodextrin, 1 μM human CYP11A1, 1 h incubation. Put shortly: as §2

Another data set relates to rats. The following applies: 3 μg/kg for seven consecutive days; cited from earlier work.
The test system of another data set is mice. The following applies: up to 30 μg/kg for three weeks; cited from earlier work.
[7] abbreviates: 60 μg/kg i.p. once daily for three weeks.

With `C=C1/C(=C\C=C2/CCC[C@]3(C)[C@@H]([C@H](C)CCCC(C)(C)O)CC[C@@H]23)C[C@@H](O)C[C@@H]1O` [1,25(OH)2D3, 1,25-dihydroxy vitamin D3, reference compound], in the data set with mice or rats (mice (ref 37) or rats (ref 20)), the “dose reported to generate hypercalcemia” value was at least 1 µg/kg. Also, in the data set on male C57/BL6 mice (2 μg/kg i.p. once daily for three weeks), the body weight came to 21 ± 1 g. Besides, the serum calcium in the data set with male C57/BL6 mice (2 μg/kg i.p. once daily for three weeks, positive control) turned out to be 14.6 ± 0.48 mg/dL.

Consider `C=C1CC[C@H](O)C/C1=C/C=C1\CCC[C@@]2(C)C1CC[C@@H]2[C@@](C)(O)CCCC(C)C` (stereo partly drawn) [20R(OH)D3, 20R-hydroxyvitamin D3], for which the “half-life in liver microsomes, Rat” value in data set [1] is 19 ± 3 min. For the same molecule, the “half-life in liver microsomes, Human” value in data set [2] was 34 ± 2 min. Moreover, the “half-life in liver microsomes, Monkey” value in [3] was determined as 15 ± 1 min. Further, the “half-life in liver microsomes, Dog” value in [4] amounted to 21 ± 2 min. Moreover, the “half-life in liver microsomes, Mouse” value in [5] turned out to be 25 ± 1 min. In data set [6], the “half-life in liver microsomes, average of five different species” value was determined as 30 min. Also, on human CYP27A1, the “CYP27A1 % conversion of substrate to products” value is 90% and the “CYP27A1 No. of different products (at least 2% of total secosteroids)” value was found to be 3. The “CYP24A1 No. of different products (at least 2% of total secosteroids)” value on rat CYP24A1 worked out at 4. In addition, in the data set on male C57/BL6 mice (setting [7]), the body weight was found to be 25 ± 1 g and the serum calcium stood at 8.6 ± 0.77 mg/dL. For the same molecule, in the data set on male C57/BL6 mice, the calcification in organs entry is given as “Calcification was not present”; the “histopathological analysis of the major organs (liver, heart, kidney)” value is listed as “unremarkable histology”; the “toxicity in vivo (clinical pathology chemistry profile, complete blood count)” value was “did not show toxicity”.

`C=C1CC[C@H](O)C/C1=C/C=C1\CCC[C@@]2(C)[C@H]1CC[C@@H]2[C@@](C)(O)CCCC(C)C` [20S(OH)D3, 20S-hydroxyvitamin D3]: the “half-life in liver microsomes, Rat” value in data set [1] turned out to be 43 ± 1 min. In addition, the “half-life in liver microsomes, Human” value in [2] was found to be 60 ± 4 min. In addition, the “half-life in liver microsomes, Monkey” value in data set [3] was determined as 37 ± 1 min. Also, in data set [4], the “half-life in liver microsomes, Dog” value came out at 47 ± 1 min. In addition, in [5], the “half-life in liver microsomes, Mouse” value is 42 ± 2 min. Moreover, in data set [6], the “half-life in liver microsomes, average of five different species” value was 50 min. Also, at human CYP11A1, the “CYP11A1 % conversion of substrate to products” value is 21% and the “CYP11A1 No. of different products (at least 2% of total secosteroids)” value is 3. In addition, the “CYP27A1 No. of different products (at least 2% of total secosteroids)” value at human CYP27A1 is 3. Also, the “CYP24A1 No. of different products (at least 2% of total secosteroids)” value at rat CYP24A1 is reported as 3. Besides, the “effect on systemic calcium levels” value in the data set on rats is reported as “no effect on systemic calcium levels”. Besides, the “effect on systemic calcium levels” value in the data set on mice is “no effect on systemic calcium levels”. Moreover, in the data set with male C57/BL6 mice (setting [7]), the body weight amounted to 25 ± 1 g and the serum calcium came to 8.8 ± 0.66 mg/dL. In the data set on male C57/BL6 mice, the calcification in organs result is on record as “Calcification was not present”; the “histopathological analysis of the major organs (liver, heart, kidney)” value is listed as “six out of the seven mice treated with 20S(OH)D3 show unremarkable histology”; the “toxicity in vivo (clinical pathology chemistry profile, complete blood count)” value is listed as “did not show toxicity”. Further, the “highest possible dose that does not cause noticeable cytotoxic effects” value in the data set on male C57/BL6 mice (i.p. once daily for three weeks, stated as probable) turned out to be 60 µg/kg.

Turning to `C=C1CC[C@H](O)C/C1=C/C=C1\CCC[C@]2(C)[C@@H]([C@H](C)CCCC(C)(C)O)CC[C@@H]12` [25(OH)D3, 25-hydroxyD3], in the data set on mice or rats (in vivo), the “dose reported to generate hypercalcemia” value is at least 1 µg/kg.
